Measurements reported in ChEMBL document CHEMBL3244368, “[3-(1,4-Cyclohexadienyl)-L-alanine,8-lysine]vasopressin: synthesis and some pharmacological properties” (J Med Chem, 1979).
Starred links: 1 amine or outer side, 2 acyl side, 3 side chain; linkers in the order of their positions; H or OH if unused. Positions of bridges follow the written chain, without caps; N, C: chain ends. Non-standard residues stand in square brackets, D forms with d. Residues, ends and D or L forms follow the SMILES beside them. *: point of attachment. X1 = O=C([C@H](CC1=CCC=CC1)N[*:1])[*:2]; Tos = Cc1ccc(S(=O)(=O)*)cc1; Cbz = O=C(OCc1ccccc1)*; Bn = c1ccc(C*)cc1

What was measured:
[1] = Stability of the compound in 0.2 M potassium phosphate buffer at pH 7.7 assessed as hydrolysis by measuring Gly level in presence of alpha-amylase preparation; format: ADME
[2] = Stability of the compound in 0.2 M potassium phosphate buffer at pH 7.7 assessed as hydrolysis by measuring Tyr level in presence of alpha-amylase preparation; format: ADME
[3] = Stability of the compound in 0.2 M potassium phosphate buffer at pH 7.7 assessed as hydrolysis by measuring Asn/Gln level in presence of pronase; format: ADME
How it was run: (§1)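 Pronase digest in 0.2 M potassium phosphate buffer, pH 7.7, substrate:enzyme 5:1. Half the enzyme added at start and half after 18 h at 37 °C, then incubated 4 h more. Released amino acids quantified by amino acid analysis.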

[4] = Stability of the compound in 0.2 M potassium phosphate buffer at pH 7.7 assessed as hydrolysis by measuring Gly level in presence of pronase; format: ADME; how it was run: as §1
[5] = Stability of the compound in 0.2 M potassium phosphate buffer at pH 7.7 assessed as hydrolysis by measuring Tyr level in presence of pronase; format: ADME; how it was run: as §1
[6] = Stability of the compound in 0.2 M potassium phosphate buffer at pH 7.7 assessed as hydrolysis by measuring Leu/Lys level in presence of alpha-amylase preparation; format: ADME
[7] = Stability of the compound in 0.2 M potassium phosphate buffer at pH 7.7 assessed as hydrolysis by measuring Ile/Phe + DiHPe level in presence of pronase; format: ADME; how it was run: as §1
[8] = Stability of the compound in 0.2 M potassium phosphate buffer at pH 7.7 assessed as hydrolysis by measuring Ile/Phe + DiHPe level in presence of alpha-amylase preparation; format: ADME
[9] = Stability of the compound in 0.2 M potassium phosphate buffer at pH 7.7 assessed as hydrolysis by measuring Asn/Gln level in presence of alpha-amylase preparation; format: ADME
[10] = Stability of the compound in 0.2 M potassium phosphate buffer at pH 7.7 assessed as hydrolysis by measuring Leu/Lys level in presence of pronase; format: ADME; how it was run: as §1
[11] = Stability of the compound in potassium phosphate buffer at pH 7 assessed as hydrolysis by measuring Phe level in presence of alpha-amylase preparation and cyclohexadiene
[12] = Stability of the compound in potassium phosphate buffer at pH 7 assessed as hydrolysis by measuring DiHPe level in presence of alpha-amylase preparation
[13] = Stability of the compound in 0.2 M potassium phosphate buffer at […] assessed as hydrolysis by measuring Tyr level in presence of alpha-amylase preparation and cyclohexadiene; format: ADME
How it was run: (§2)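 Aspergillus oryzae α-amylase preparation, 1 mg per 0.9 µmol peptide, in potassium phosphate buffer pH 7, with 1,4-cyclohexadiene (10 µL) and toluene, under N2, 37 °C, 17 h. Adjusted to pH 2.2 for amino acid analysis. Phe from a control of constituent amino acids plus enzyme subtracted to give Phe in residue 3.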

[14] = Stability of the compound in potassium phosphate buffer at pH 7 assessed as hydrolysis by measuring Phe level in presence of alpha-amylase preparation
[15] = Stability of the compound in potassium phosphate buffer at pH 7 assessed as hydrolysis by measuring DiHPe level in presence of alpha-amylase preparation and cyclohexadiene
[16] = Stability of the compound in phosphate buffer at pH 7.5 in presence of rat kidney homogenates; format: ADME, tissue-based; conditions: tissue homogenate
How it was run: (§3)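 DiHPhe incubated with rat kidney or liver homogenate in phosphate buffer, pH 7.5, then checked for conversion to Phe.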

[17] = Stability of the compound in phosphate buffer at pH 7.5 in presence of rat liver homogenates; format: ADME, tissue-based; conditions: tissue homogenate; how it was run: as §3
[18] = species: Gallus gallus; assay: Vasodepressor activity in chicken; format: functional
[19] = system: Rattus norvegicus; assay: Antidiuretic activity in iv dosed water loaded rat; format: functional, Urine
How it was run: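 Water-loaded rats under ethanol anesthesia, peptide given intravenously. Potency referenced to the USP Posterior Pituitary Reference Standard.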

[20] = species: Rattus norvegicus; assay: Vasopressor activity in phenoxybenzamine-treated rat; format: functional
How it was run: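 Phenoxybenzamine-treated rats under urethane anesthesia. Potency referenced to the USP Posterior Pituitary Reference Standard.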

[21] = Oxytocic activity in isolated rat uterus strips in Mg2+-free solution
[22] = Stability of the compound in 0.2 M potassium phosphate buffer at pH 7.7 assessed as hydrolysis by measuring Asn/Gln level in presence of papain and aminopeptidase M; format: ADME
How it was run: (§4)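 Papain digest in 0.5 M ammonium acetate, pH 5.3, with 0.15% mercaptoethanol, substrate:enzyme 20:1, 6 h at 37 °C. Acidified, clarified and lyophilized, then aminopeptidase M digest in 0.2 M potassium phosphate, pH 7.7, substrate:enzyme 1:1.5, 3 h at 37 °C. Amino acid analysis.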

[23] = Stability of the compound in 0.2 M potassium phosphate buffer at pH 7.7 assessed as hydrolysis by measuring Gly level in presence of pronase and aminopeptidase M; format: ADME
How it was run: (§5)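 Pronase digest in 0.2 M potassium phosphate, pH 7.7, substrate:enzyme 5:1, 37 °C, enzyme split over 18 h + 4 h. Digest acidified, clarified and lyophilized, then treated with aminopeptidase M (0.2 M potassium phosphate, pH 7.7, substrate:enzyme 1:1.5, 3 h, 37 °C). Amino acid analysis.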

[24] = Stability of the compound in 0.2 M potassium phosphate buffer at pH 7.7 assessed as hydrolysis by measuring Leu/Lys level in presence of alpha-amylase preparation and aminopeptidase M; format: ADME
[25] = Stability of the compound in […] assessed as hydrolysis by measuring Asn/Gln level in presence of alpha-amylase preparation and cyclohexadiene; format: ADME; conditions: buffer; how it was run: as §2
[26] = Stability of the compound in 0.2 M potassium phosphate buffer at pH 7.7 assessed as hydrolysis by measuring Ile/Phe + DiHPe level in presence of alpha-amylase preparation and aminopeptidase M; format: ADME
[27] = Stability of the compound in 0.2 M potassium phosphate buffer at […] assessed as hydrolysis by measuring Gly level in presence of alpha-amylase preparation and cyclohexadiene; format: ADME; how it was run: as §2
[28] = Stability of the compound in 0.2 M potassium phosphate buffer at pH 7.7 assessed as hydrolysis by measuring Leu/Lys level in presence of papain and aminopeptidase M; format: ADME; how it was run: as §4
[29] = Stability of the compound in 0.2 M potassium phosphate buffer at pH 7.7 assessed as hydrolysis by measuring Tyr level in presence of alpha-amylase preparation and aminopeptidase M; format: ADME
[30] = Stability of the compound in 0.2 M potassium phosphate buffer at pH 7.7 assessed as hydrolysis by measuring Leu/Lys level in presence of pronase and aminopeptidase M; format: ADME; how it was run: as §5
[31] = Stability of the compound in 0.2 M potassium phosphate buffer at pH 7.7 assessed as hydrolysis by measuring Ile/Phe + DiHPe level in presence of papain and aminopeptidase M; format: ADME; how it was run: as §4
[32] = Stability of the compound in […] potassium phosphate buffer at […] assessed as hydrolysis by measuring Ile/Phe + DiHPe level in presence of alpha-amylase preparation and cyclohexadiene; format: ADME; how it was run: as §2
[33] = Stability of the compound in 0.2 M potassium phosphate buffer at pH 7.7 assessed as hydrolysis by measuring Gly level in presence of alpha-amylase preparation and aminopeptidase M; format: ADME
[34] = Stability of the compound in 0.2 M potassium phosphate buffer at pH 7.7 assessed as hydrolysis by measuring Gly level in presence of papain and aminopeptidase M; format: ADME; how it was run: as §4
[35] = Stability of the compound in 0.2 M potassium phosphate buffer at pH 7.7 assessed as hydrolysis by measuring Asn/Gln level in presence of alpha-amylase preparation and aminopeptidase M; format: ADME
[36] = Stability of the compound in 0.2 M potassium phosphate buffer at pH 7.7 assessed as hydrolysis by measuring Asn/Gln level in presence of pronase and aminopeptidase M; format: ADME; how it was run: as §5
[37] = Stability of the compound in […] assessed as hydrolysis by measuring Leu/Lys level in presence of alpha-amylase preparation and cyclohexadiene; format: ADME; conditions: buffer; how it was run: as §2
[38] = Stability of the compound in 0.2 M potassium phosphate buffer at pH 7.7 assessed as hydrolysis by measuring Tyr level in presence of papain and aminopeptidase M; format: ADME; how it was run: as §4
[39] = Stability of the compound in 0.2 M potassium phosphate buffer at pH 7.7 assessed as hydrolysis by measuring Ile/Phe + DiHPe level in presence of pronase and aminopeptidase M; format: ADME; how it was run: as §5
[40] = Oxytocic activity in isolated rat uterus strips in Mg2+-free van Dyke-Hastings solution

Row | Structure (SMILES) | Drug degradation [1] | Drug degradation [2] | Drug degradation [3] | Drug degradation [4] | Drug degradation [6] | Drug degradation [7] | Drug degradation [8] | Drug degradation [9] | Drug degradation [10] | Drug degradation [11] | Drug degradation [13] | Drug degradation [15] | Activity [19] | Activity [20] | other results
1 | CC[C@H](C)[C@@H]1NC(=O)[C@H](Cc2ccc(O)cc2)NC(=O)[C@@H](N)CSSC[C@@H](C(=O)N2CCC[C@H]2C(=O)N[C@@H](CC(C)C)C(=O)NCC(N)=O)NC(=O)[C@H](CC(N)=O)NC(=O)[C@H](CCC(N)=O)NC1=O [OXYTOCIN] | 63 mol% | 63 mol% | 76 mol% | 36 mol% | 77 mol% | 54 mol% | 72 mol% | 110 mol% | 60 mol% |  |  |  |  |  | Drug degradation [5]: 70 mol%
2 | Cc1ccc(S(=O)(=O)NCCCC[C@H](NC(=O)[C@@H]2CCCN2C(=O)[C@H](CSCc2ccccc2)NC(=O)[C@H](CC(N)=O)NC(=O)[C@H](CCC(N)=O)NC(=O)[C@H](CC2=CCC=CC2)NC(=O)[C@H](Cc2ccc(OCc3ccccc3)cc2)NC(=O)[C@H](CSCc2ccccc2)NC(=O)OCc2ccccc2)C(=O)NCC(N)=O)cc1 (Cbz-C(Bn)Y(Bn)[X1]QNC(Bn)PK(Tos)G-NH2) | 18 mol% | 77 mol% |  |  |  |  |  | 67 mol% |  | 4.4 mol% | 73 mol% | 52.4 mol% |  |  | Drug degradation [12]: 57.6 mol%; Drug degradation [14]: 3.9 mol%
3 | N[C@@H](CC1=CCC=CC1)C(=O)O |  |  |  |  |  |  |  |  |  |  |  |  |  |  | Stability [16]: Stable; Stability [17]: Stable
4 | NCCCC[C@H](NC(=O)[C@@H]1CCCN1C(=O)[C@@H]1CSSC[C@H](N)C(=O)N[C@@H](Cc2ccc(O)cc2)C(=O)N[C@@H](Cc2ccc(O)cc2)C(=O)N[C@@H](CCC(N)=O)C(=O)N[C@@H](CC(N)=O)C(=O)N1)C(=O)NCC(N)=O (H-CYYQNCPKG-NH2; disulfide 1-6) |  |  |  |  |  |  |  |  |  |  |  |  | 0.18 U/mg | 0.07 U/mg | Activity [18]: 0.08 U/mg; Activity [21]: <=0.01 U/mg
5 | CC[C@H](C)[C@H](NC(=O)[C@H](Cc1ccc(O)cc1)NC(=O)[C@@H](N)CS(=O)(=O)O)C(=O)N[C@@H](CCC(N)=O)C(=O)N[C@@H](CC(N)=O)C(=O)N[C@@H](CS(=O)(=O)O)C(=O)N1CCC[C@H]1C(=O)N[C@@H](CC(C)C)C(=O)NCC(N)=O | 50 mol% | 26 mol% | 86 mol% | 44 mol% | 72 mol% | 38 mol% | 75 mol% | 72 mol% | 46 mol% |  | 23 mol% |  |  |  | Drug degradation [22]: 14 mol%; Drug degradation [23]: 54 mol%; Drug degradation [24]: 85 mol%; Drug degradation [25]: 86 mol%; Drug degradation [26]: 82 mol%; Drug degradation [27]: 38 mol%; Drug degradation [28]: 14 mol%; Drug degradation [29]: 35 mol%; Drug degradation [30]: 65 mol%; Drug degradation [31]: 13 mol%; Drug degradation [32]: 51 mol%; Drug degradation [33]: 60 mol%; Drug degradation [34]: 13 mol%; Drug degradation [35]: 90 mol%; Drug degradation [36]: 124 mol%; Drug degradation [37]: 57 mol%; Drug degradation [38]: 30 mol%; Drug degradation [39]: 65 mol%
6 | NCCCC[C@H](NC(=O)[C@@H]1CCCN1C(=O)[C@@H]1CSSC[C@H](N)C(=O)N[C@@H](Cc2ccc(O)cc2)C(=O)N[C@@H](CC2=CCC=CC2)C(=O)N[C@@H](CCC(N)=O)C(=O)N[C@@H](CC(N)=O)C(=O)N1)C(=O)NCC(N)=O (H-CY[X1]QNCPKG-NH2; disulfide 1-6) |  |  |  |  |  |  |  |  |  | 8.7 mol% | 89 mol% | 66 mol% | 125 U/mg | 129 U/mg | Activity [40]: 6 U/mg
